Test results as given in ChEMBL document CHEMBL3124896, “Optimization of the lactam side chain of 7-azaindenoisoquinoline topoisomerase I inhibitors and mechanism of action studies in cancer cells” (2014).
Activity calls are given as the source filed them. The calls are words filed in the database; no cut-off is given here.

Assays:
[1] = target: T1, DNA topoisomerase 1 (Homo sapiens) (UniProt P11387); assay: Inhibition of human recombinant topoisomerase 1 using radiolabeled DNA as substrate after 20 mins by SDS-PAGE
T1 sequence (whole entry): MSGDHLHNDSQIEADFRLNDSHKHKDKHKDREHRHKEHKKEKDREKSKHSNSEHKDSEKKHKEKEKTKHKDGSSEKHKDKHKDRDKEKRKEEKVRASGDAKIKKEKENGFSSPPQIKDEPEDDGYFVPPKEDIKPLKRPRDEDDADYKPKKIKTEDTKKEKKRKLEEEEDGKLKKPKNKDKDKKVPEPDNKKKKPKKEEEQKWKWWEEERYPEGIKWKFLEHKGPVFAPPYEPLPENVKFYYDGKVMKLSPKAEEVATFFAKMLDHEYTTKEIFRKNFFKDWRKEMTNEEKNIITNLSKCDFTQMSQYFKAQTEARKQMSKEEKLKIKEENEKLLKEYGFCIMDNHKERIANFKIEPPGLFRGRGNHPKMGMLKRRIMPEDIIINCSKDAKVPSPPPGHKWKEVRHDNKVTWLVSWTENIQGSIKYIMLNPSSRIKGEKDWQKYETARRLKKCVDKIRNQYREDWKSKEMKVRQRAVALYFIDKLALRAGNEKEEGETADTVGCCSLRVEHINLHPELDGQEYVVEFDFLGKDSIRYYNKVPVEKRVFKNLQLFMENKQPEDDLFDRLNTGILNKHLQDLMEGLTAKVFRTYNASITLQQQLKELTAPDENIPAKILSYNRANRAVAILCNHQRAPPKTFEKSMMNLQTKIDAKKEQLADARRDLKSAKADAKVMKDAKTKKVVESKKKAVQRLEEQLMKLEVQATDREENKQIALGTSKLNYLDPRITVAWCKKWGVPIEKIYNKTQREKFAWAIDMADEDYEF
Summary of the method: (§1)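 A 117 bp oligonucleotide was 3′-end-labelled with [α-32P]dGTP by Klenow fill-in. Reactions were stopped with 0.5% SDS and run on 20% denaturing polyacrylamide gels. Cleavage bands were scored visually on a semiquantitative scale.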

[2] = test system: SN12C; assay: Cytotoxicity against human SN12C cells by SRB assay; format: functional
[3] = test system: HCT-116; assay: Cytotoxicity against human HCT116 cells by SRB assay; format: functional
[4] = test system: UACC-62; assay: Cytotoxicity against human UACC62 cells by SRB assay; format: functional
[5] = test system: OVCAR-3; assay: Cytotoxicity against human OVCAR3 cells by SRB assay; format: functional
[6] = test system: MCF7; assay: Cytotoxicity against human MCF7 cells by SRB assay; format: functional
[7] = test system: DU-145; assay: Cytotoxicity against human DU145 cells by SRB assay; format: functional
[8] = target: T1, DNA topoisomerase 1 (Homo sapiens); assay: Inhibition of human recombinant topoisomerase 1 using radiolabeled DNA as substrate at 0.1 to 100 uM after 20 mins by SDS-PAGE
Summary of the method: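 Baculovirus-purified human recombinant Top1 with ~2 nM of a 117 bp oligonucleotide, 3′-end-labeled with [α-32P]dGTP by Klenow fill-in. Drugs at 0.1, 1, 10, 100 μM; 25 °C, 20 min. Stopped with 0.5% SDS, run on 20% denaturing PAGE, phosphorimaged. Cleavage bands scored visually against camptothecin standard.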

[9] = test system: SF-539; assay: Cytotoxicity against human SF539 cells by SRB assay; format: functional
[10] = test system: HOP-62; assay: Cytotoxicity against human HOP62 cells by SRB assay; format: functional
[11] = target: T1, DNA topoisomerase 1 (Homo sapiens); assay: Inhibition of human recombinant topoisomerase 1 using radiolabeled DNA as substrate at 100 uM after 20 mins by SDS-PAGE; summary of the method: as §1
[12] = test system: HCT-116; assay: Induction of DNA damage in human HCT116 cells assessed as induction of histone gamma-H2AX level at 1 uM after 1 hr by flow cytometry
[13] = Resistance ratio of GI50 for vinblastine-resistant human KBV1 cells to GI50 for human KB 3.1 cells; format: functional
[14] = Cytotoxicity against human RC0.1 cells after 72 hrs by MTT assay; format: functional
Summary of the method: (§2)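 Cells were seeded 24 h before dosing and exposed continuously for 72 h. Growth was read by colorimetric MTS assay and expressed relative to vehicle-treated controls set at 100. GI50 is the level giving 50% growth inhibition, from at least two independent determinations. HCT116 and siTop1 cells were kept in RPMI 1640/10% FBS with 100 μg/mL hygromycin; RC0.1 in RPMI 1640/10% FBS.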

[15] = target: T1, DNA topoisomerase 1 (Homo sapiens); assay: Inhibition of human recombinant topoisomerase 1 in human HCT116 cells assessed as reversal of topoisomerase 1-DNA cleavage complex stabilization at 1 uM incubated for 1 hr followed by compound washout measured after 24 hrs by DNA immunoblotting analysis; format: cell-based; settings: HCT-116
Summary of the method: (§3)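 10^6 HCT116 cells were treated with 1 μM for 1 h, and for reversal were held in drug-free medium for the set times. Cells were lysed with DNAzol and genomic DNA was isolated and sonicated. Serial dilutions were slot-blotted onto membranes and Top1–DNA complexes detected with the C21 anti-Top1 monoclonal antibody by immunoblotting (ICE method).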

[16] = test system: DU-145; assay: Cytotoxicity against human DU145 cells after 72 hrs by MTT assay; format: functional; settings: DU-145, 72 h; summary of the method: as §2
[17] = target: T1, DNA topoisomerase 1 (Homo sapiens); assay: Inhibition of human recombinant topoisomerase 1 in human HCT116 cells assessed as DNA-protein cross linking at 1 uM incubated for 1 hr followed by compound washout measured after 1 hr; format: cell-based; settings: HCT-116
Summary of the method: (§4)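 In HCT116 cells, Top1 cleavage complexes were quantified as DNA–protein cross-links by alkaline elution, plotting the fraction of DNA retained on the filter against time. Persistence was read 1 h after drug removal. The negative control was untreated cells given 30 Gy irradiation to create strand breaks.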

[18] = Cytotoxicity against human KB 3.1 cells after 72 hrs by MTT assay; format: functional; settings: KB 3-1, 72 h; summary of the method: as §2
[19] = test system: HCT-116; assay: Cell cycle arrest in human HCT116 cells assessed as accumulation at G2 phase at 1 uM incubated for 1 hr followed by compound washout measured after 6 to 48 hrs by propidium iodide staining-based FACS analysis; format: functional
Summary of the method: (§5)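 HCT116 cells exposed to 1 μM drug for 1 h, then kept in drug-free medium for the stated times. Fixed cells were stained with propidium iodide and analysed by flow cytometry for DNA content histograms. Phase distributions were computed from the histograms.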

[20] = test system: HCT-116; assay: Cell cycle arrest in human HCT116 cells assessed as accumulation at S phase at 1 uM incubated for 1 hr followed by compound washout measured after 3 hrs by propidium iodide staining-based FACS analysis; format: functional; summary of the method: as §5
[21] = test system: HCT-116; assay: Cytotoxicity against human HCT116 cells after 72 hrs by MTT assay; format: functional; settings: HCT-116, 72 h; summary of the method: as §2
[22] = test system: DU-145; assay: Resistance ratio of GI50 for human RC0.1 cells to GI50 for human DU145 cells; format: functional
Summary of the method: (§6)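 Relative resistance = GI50 in the resistant subline divided by GI50 in the parental line. Both GI50s came from 72 h continuous-exposure MTS growth assays, each based on at least two independent determinations.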

[23] = Cytotoxicity against human H460 cells after 72 hrs by MTT assay; format: functional; settings: NCI-H460, 72 h; summary of the method: as §2
[24] = target: T1, DNA topoisomerase 1 (Homo sapiens); assay: Inhibition of human recombinant topoisomerase 1 in human HCT116 cells assessed as DNA-protein cross linking at 1 uM after 1 hr; format: cell-based; settings: HCT-116; summary of the method: as §4
[25] = test system: HCT-116; assay: Resistance ratio of GI50 for human HCT116 cells transfected with Top1-siRNA to GI50 for human HCT116 cells; format: functional; summary of the method: as §6
[26] = target: T1, DNA topoisomerase 1 (Homo sapiens); assay: Inhibition of human recombinant topoisomerase 1 in human HCT116 cells assessed as reversal of topoisomerase 1-DNA cleavage complex stabilization at 1 uM incubated for 1 hr followed by compound washout measured up to 6 hrs by DNA immunoblotting analysis; format: cell-based; settings: HCT-116; summary of the method: as §3
[27] = Cytotoxicity against vinblastine-resistant human KBV1 cells after 72 hrs by MTT assay; format: functional; settings: KB-V1, 72 h; summary of the method: as §2
[28] = test system: HCT-116; assay: Cytotoxicity against human HCT116 cells transfected with Top1-siRNA after 72 hrs by MTT assay; format: functional; settings: HCT-116, 72 h; summary of the method: as §2
[29] = test system: HCT-116; assay: Cell cycle arrest in human HCT116 cells at 1 uM after 1 hr by propidium iodide staining-based FACS analysis; format: functional; summary of the method: as §5
[30] = target: T1, DNA topoisomerase 1 (Homo sapiens); assay: Inhibition of human recombinant topoisomerase 1 in human HCT116 cells assessed as stabilization of topoisomerase 1-DNA cleavage complex at 1 uM after 1 hr by DNA immunoblotting analysis; format: cell-based; settings: HCT-116; summary of the method: as §3
[31] = Resistance ratio of GI50 for human mitoxantrone-resistant H460 cells to GI50 for human H460 cells; format: functional; summary of the method: as §6
[32] = test system: HCT-116; assay: Cell cycle arrest in human HCT116 cells at 1 uM incubated for 1 hr followed by compound washout measured up to 1 hr by propidium iodide staining-based FACS analysis; format: functional; summary of the method: as §5
[33] = Cytotoxicity against human mitoxantrone-resistant H460 cells after 72 hrs by MTT assay; format: functional; settings: NCI-H460, 72 h; summary of the method: as §2

Structure (SMILES): O=C1c2cccnc2-c2c1c1ccc([N+](=O)[O-])cc1c(=O)n2CCCN1CCOCC1
- inhibition [1]: Active

Structure (SMILES): COc1cnc2c(c1)C(=O)c1c-2n(CCCN(C)CCO)c(=O)c2cc([N+](=O)[O-])ccc12
- GI50 [2]: 39 nM
- GI50 [3]: 49 nM
- GI50 [4]: 29 nM
- GI50 [5]: 180 nM
- GI50 [6]: 13 nM
- GI50 [7]: 36 nM
- inhibition [8]: Active
- GI50 [9]: 34 nM
- GI50 [10]: 28 nM

Structure (SMILES): COc1cnc2c(c1)C(=O)c1c-2n(CCCN)c(=O)c2cc([N+](=O)[O-])ccc12
- GI50 [2]: 40 nM
- GI50 [3]: 36 nM
- GI50 [4]: 24 nM
- GI50 [5]: 98 nM
- GI50 [6]: < 10 nM
- GI50 [7]: 35 nM
- inhibition [8]: Active
- GI50 [9]: 73 nM
- GI50 [10]: 19 nM

Structure (SMILES): COc1cc2c3c(n(C)c(=O)c2cc1OC)-c1cc2c(cc1C3=O)OCO2
- GI50 [2]: 68000 nM
- GI50 [3]: 35000 nM
- GI50 [4]: 4200 nM
- inhibition [11]: Active
- GI50 [7]: 37000 nM
- GI50 [10]: 1300 nM

Structure (SMILES): COc1cnc2c(c1)C(=O)c1c-2n(CCCN2CCOCC2)c(=O)c2cc([N+](=O)[O-])ccc12
- Activity [12]: 37.6%
- RatioGI50 [13]: 0.74
- inhibition [1]: Active
- GI50 [14]: 1050 nM
- inhibition [15]: Active
- GI50 [16]: 141 nM
- inhibition [17]: Active
- GI50 [18]: 562 nM
- Activity [19]: Active
- Activity [20]: Active
- GI50 [21]: 126 nM
- RatioGI50 [22]: 7.41
- GI50 [23]: 33.9 nM
- inhibition [24]: Active
- RatioGI50 [25]: 0.89
- inhibition [26]: Active
- GI50 [27]: 417 nM
- GI50 [28]: 112 nM
- Activity [29]: Active
- inhibition [30]: Active
- RatioGI50 [31]: 5.25
- Activity [32]: Active
- GI50 [33]: 178 nM

Structure (SMILES): COc1cnc2c(c1)C(=O)c1c-2n(CCCN(C)C)c(=O)c2cc([N+](=O)[O-])ccc12
- inhibition [1]: Active

Structure (SMILES): CC[C@@]1(O)C(=O)OCc2c1cc1n(c2=O)Cc2cc3ccccc3nc2-1 [CAMPTOTHECIN]
- Activity [12]: 40.9%
- GI50 [14]: > 1000 nM
- GI50 [16]: 18.2 nM
- GI50 [6]: 13 nM
- GI50 [21]: 17.4 nM
- GI50 [28]: 35.5 nM
